Assay results taken from article PMC10913540 (Journal of medicinal chemistry, 2021).

What was measured:
X = X (Homo sapiens, UniProt P28074); assay: In vitro proteasome activity assay, purified human 20S proteasome, Ac-WLA-AMC; format: biochemical
LMP2 [1] = target: T1, LMP2 (Homo sapiens, UniProt P28065); assay: In vitro proteasome activity assay, purified human 20S proteasome, Ac-PAL-AMC; format: biochemical; conditions: P3-proline substitution of 21, purified proteasome
Tg2576 mice = assay: Morris water maze, probe trial and passive avoidance in Tg2576 mice; format: in vivo, mouse; conditions: 10 mg/kg twice weekly for 3 weeks
Summary of the method: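 Tg2576 mice (9-month-old, acclimatised one month) were injected with 10 mg/kg twice weekly for 3 weeks. Morris water maze training ran on days 1–5: hidden platform 1–1.5 cm below 25 ± 1 °C water, three 60-s trials daily from randomised starts. The probe trial on day 6 tracked swimming for 60 s and recorded time in the former platform quadrant by video. Student's t-test, n=5.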

IL-1α [2] = assay: Serum IL-1α levels in Tg2576 mice; format: in vivo, mouse; conditions: 10 mg/kg twice weekly for 3 weeks, vs vehicle
Summary of the method: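 Serum from 9-month-old Tg2576 mice (dosed or vehicle) diluted 1:5, then incubated with IL-1α standards (seven serial twofold dilutions) on capture-antibody-coated plates for 2 h at room temperature. Five washes, detection antibody 1 h, avidin-HRP 30 min, five washes, substrate, stop with 2N H2SO4. Absorbance read at 450 nm; n=3.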

ABCG2 = target: T2, ABCG2 (Homo sapiens, UniProt Q9UNQ0); assay: ABCG2 interaction assay; format: cell-based; conditions: MDCKII/ABCG2 cells, PhA 1 μM; DB-60 (20) 2 or 5 μM, Ko143 0.2 μM
T2 sequence (Q9UNQ0 1-655): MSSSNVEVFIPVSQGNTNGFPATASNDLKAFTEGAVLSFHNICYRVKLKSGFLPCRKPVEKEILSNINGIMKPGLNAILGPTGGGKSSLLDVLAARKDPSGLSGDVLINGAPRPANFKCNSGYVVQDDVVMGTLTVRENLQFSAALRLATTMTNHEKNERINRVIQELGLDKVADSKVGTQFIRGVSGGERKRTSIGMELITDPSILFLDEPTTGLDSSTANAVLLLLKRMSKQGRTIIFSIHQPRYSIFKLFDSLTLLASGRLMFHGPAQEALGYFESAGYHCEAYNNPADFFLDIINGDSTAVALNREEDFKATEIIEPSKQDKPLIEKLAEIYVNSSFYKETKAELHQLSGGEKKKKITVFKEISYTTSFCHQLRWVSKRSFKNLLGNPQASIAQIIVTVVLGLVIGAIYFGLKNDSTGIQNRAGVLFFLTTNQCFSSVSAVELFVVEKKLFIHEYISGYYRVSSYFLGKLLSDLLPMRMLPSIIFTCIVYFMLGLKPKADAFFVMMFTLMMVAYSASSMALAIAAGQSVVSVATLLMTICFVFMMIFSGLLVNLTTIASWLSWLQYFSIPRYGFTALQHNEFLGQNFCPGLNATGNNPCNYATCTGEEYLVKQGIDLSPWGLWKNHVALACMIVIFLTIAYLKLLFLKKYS

[3] = Observation of overt toxicity during treatment; format: in vivo; conditions: Tg2576 or non-transgenic ICR mice during the test period
[4] = In vitro metabolic stability in mouse whole blood; format: in vitro ADME; conditions: ICR mice, 1 μM, 0, 10 and 30 min, compared with YU102
Summary of the method: (§1)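 Matrices came from male 7-week-old ICR mice: whole blood with 25 IU/mL heparin, and liver homogenised in ice-cold PBS (2.5 mL/g). After pre-incubation at 37 °C, test compound was added to 1 μM final. Sampling was at 0, 10 and 30 min for blood and 0, 10 and 20 min for liver. […] Remaining drug was measured by LC-MS/MS.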

[5] = tested on: retinal pigment epithelium (RPE); assay: RPE flat mounts, anti-β-catenin immunostaining; format: in vivo, mouse
Summary of the method: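 After behaviour testing, eyes from treated Tg2576 mice and from age-matched non-transgenic ICR mice were fixed in 4% paraformaldehyde (1 h, RT). Eyecups were dissected, retina removed, and RPE sheets permeabilised (0.2% Triton X-100, 15 min) and blocked (3% BSA, 1 h). Sheets were stained with anti-β-catenin (1:100, overnight 4 °C), then Alexa 555 secondary (1:1000, 2 h RT), and imaged by confocal microscopy. Images are representative of 3 independent replicates.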

[6] = In vitro metabolic stability in mouse liver homogenates; format: in vitro ADME; conditions: ICR mice, 1 μM, 0, 10 and 20 min, compared with YU102
Summary of the method: as §1

LMP7 = LMP7 (Homo sapiens, UniProt P28062); assay: In-cellulo LMP7 inhibition in RPMI-8226/ABCB1 vs parental RPMI-8226 cells; format: cell-based; conditions: Supple. Table S1
Summary of the method: (§2)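 Lysates (14,000 g, 20 min, 4 °C; 5 μg protein) in 20 mM Tris-HCl, 0.5 mM EDTA, 0.035% SDS, pH 8.0, received Ac-PAL-AMC (LMP2) or Ac-ANW-AMC (LMP7), each at 100 μM. Fluorescence (ex 360/em 460 nm) was read every minute for 1 h. IC50s were compared between lines.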

IL-1α [7] = assay: IL-1α release by LPS-activated BV-2 cells; format: cell-based, murine; conditions: LPS 1 μg/mL
Summary of the method: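 BV-2 microglia were stimulated with LPS (1 μg/mL). IL-1α in the culture supernatants was measured by sandwich ELISA. Supernatants and standards (seven serial twofold dilutions) sat overnight at 4 °C on capture-antibody plates, then went through detection antibody (1 h), avidin-HRP (30 min), substrate, and a 2N H2SO4 stop. A450 was read. Three technical replicates, SD shown.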

LMP2 [8] = target: LMP2 (Mus musculus, UniProt P28076); assay: LMP2 activity in brain homogenates after single intravenous dosing; format: in vivo; conditions: ICR mice, single intravenous dosing 10 mg/kg, 1-hour post-dosing
LMP2 [9] = target: T1, LMP2; assay: In-cellulo LMP2 inhibition in RPMI-8226/ABCB1 vs parental RPMI-8226 cells; format: cell-based; conditions: either cell line
Summary of the method: as §2

| IC50 (X) [µM] | Compound | LMP2 inhibitory potency compared with 21 (LMP2 [1]) | other results |
| --- | --- | --- | --- |
| > 10 | CC(C)C[C@H](NC(=O)[C@@H]1Cc2ccc(cc2)OCCCCCCC(=O)N2CCC[C@H]2C(=O)N1)C(=O)[C@@]1(C)CO1 [compound 16, (1^2S,4S)-N-((S)-4-Methyl-1-((R)-2-methyloxiran-2-yl)-1-oxopentan-2-yl)-2,14-dioxo-7-oxa-3-aza-1(2,1)-pyrrolidina-6(1,4)-benzenacyclotetradecaphane-4-carboxamide] |  |  |
| > 10 | C[C@]1(C(=O)[C@H](Cc2ccccc2)NC(=O)[C@@H]2COCCCCCC(=O)N3CCC[C@H]3C(=O)N2)CO1 [compound 25, (3S,15aS)-N-((S)-1-((R)-2-Methyloxiran-2-yl)-1-oxo-3-phenylpropan-2-yl)-1,11-dioxotetradecahydropyrrolo[2,1-f][1]oxa[4,7]diazacyclotridecine-3-carboxamide] |  |  |
| > 10 | CC(C)C[C@H](NC(=O)[C@@H]1COCCCCCC(=O)N2CC(F)(F)C[C@H]2C(=O)N1)C(=O)[C@@]1(C)CO1 [compound 33, (3S,15aS)-14,14-Difluoro-N-((S)-4-methyl-1-((R)-2-methyloxiran-2-yl)-1-oxopentan-2-yl)-1,11-dioxotetradecahydropyrrolo[2,1-f][1]oxa[4,7]diazacyclotridecine-3-carboxamide] | LMP2 inhibitory potency similar to 21 |  |
| > 10 | CC(C)C[C@H](NC(=O)[C@@H]1COCCCCCC(=O)N2CCCC[C@H]2C(=O)N1)C(=O)[C@@]1(C)CO1 [compound 36, (3S,16aS)-N-((S)-4-Methyl-1-((R)-2-methyloxiran-2-yl)-1-oxopentan-2-yl)-1,11-dioxotetradecahydro-2H-pyrido[2,1-f][1]oxa[4,7]diazacyclotridecine-3-carboxamide] | substantial decrease in the LMP2 inhibitory potency |  |

The remaining lines, values behind:

| Compound | IC50 (X) [µM] | LMP2 inhibitory potency compared with 21 (LMP2 [1]) | other results |
| --- | --- | --- | --- |
| CC(C)C[C@H](NC(=O)[C@@H]1COCCCCCC(=O)N2C[C@H](F)C[C@H]2C(=O)N1)C(=O)[C@@]1(C)CO1 [compound 32, (3S,14S,15aS)-14-Fluoro-N-((S)-4-methyl-1-((R)-2-methyloxiran-2-yl)-1-oxopentan-2-yl)-1,11-dioxotetradecahydropyrrolo[2,1-f][1]oxa[4,7]diazacyclotridecine-3-carboxamide] | > 10 | substantial decrease in the LMP2 inhibitory potency |  |
| CC(C)C[C@H](NC(=O)[C@@H]1COCCCCCC(=O)N2CC[C@H]2C(=O)N1)C(=O)[C@@]1(C)CO1 [compound 35, (10S,13S)-N-((S)-4-Methyl-1-((R)-2-methyloxiran-2-yl)-1-oxopentan-2-yl)-2,12-dioxo-8-oxa-1,11-diazabicyclo[11.2.0]pentadecane-10-carboxamide] | > 10 | LMP2 inhibitory potency similar to 21 |  |
| C[C@]1(C(=O)[C@H](Cc2ccccc2)NC(=O)[C@@H]2Cc3ccc(cc3)OCCCCCCCC(=O)N3CCC[C@H]3C(=O)N2)CO1 [compound 20, (1^2S,4S)-N-((S)-1-((R)-2-Methyloxiran-2-yl)-1-oxo-3-phenylpropan-2-yl)-2,15-dioxo-7-oxa-3-aza-1(2,1)-pyrrolidina-6(1,4)-benzenacyclopentadecaphane-4-carboxamide] |  |  | probe trial: percentage of time spent in the target quadrant (Tg2576 mice; day 6, vs control): higher than control mice; passive avoidance test: step-through latency (Tg2576 mice; days 7-8, vs control): performed better in a fear-aggravated test (passive avoidance) than control mice; serum levels of IL-1α (IL-1α [2]): lower in Tg2576 mice receiving DB-60 (20) treatment than the control mice; inhibition of the ABCG2-mediated efflux of PhA (cellular accumulation of PhA) (ABCG2): no inhibition of the ABCG2-mediated efflux of PhA; overt toxicity [3]: No sign of overt toxicity; metabolic stability in whole blood [4]: greater metabolic stability than YU102; RPE structure in Tg2576 mice ([5]; Tg2576 mice after behavior tests, anti-β-catenin staining): displayed the orderly structure; RPE structural integrity in non-transgenic ICR mice ([5]; age-matching non-transgenic ICR mice treated with DB-60 (20)): not affected; stability in liver homogenates [6]: superior to YU102; fold decrease of LMP7 inhibition, RPMI-8226/ABCB1 vs parental RPMI-8226 (LMP7): ~ 2 fold; release of IL-1α by LPS-activated microglial BV-2 cells (IL-1α [7]): decreased the release of IL-1α; inhibition of LMP2 activity in brain homogenates (LMP2 [8]): no appreciable inhibition of the LMP2 activity |
| CC(C)C[C@H](NC(=O)[C@@H]1COCCCCCC(=O)N2CCC[C@@]2(C)C(=O)N1)C(=O)[C@@]1(C)CO1 [compound 34, (3S,15aS)-15a-Methyl-N-((S)-4-methyl-1-((R)-2-methyloxiran-2-yl)-1-oxopentan-2-yl)-1,11-dioxotetradecahydropyrrolo[2,1-f][1]oxa[4,7]diazacyclotridecine-3-carboxamide] | > 10 | substantial decrease in the LMP2 inhibitory potency |  |
| CC(C)C[C@H](NC(=O)[C@@H]1COCCCCCCC(=O)NCC(=O)N2CCC[C@H]2C(=O)N1)C(=O)[C@@]1(C)CO1 [compound 27, (3S,19aS)-N-((S)-4-Methyl-1-((R)-2-methyloxiran-2-yl)-1-oxopentan-2-yl)-1,12,15-trioxooctadecahydropyrrolo[2,1-f][1]oxa[4,7,10]triazacycloheptadecine-3-carboxamide] | > 10 |  | LMP2 inhibition in RPMI-8226/ABCB1 and parental RPMI-8226 cells (LMP2 [9]): no LMP2 inhibition in either cell line |
| CC(C)C[C@H](NC(=O)[C@@H]1COCCCCCC(=O)NCC(=O)N2CCC[C@H]2C(=O)N1)C(=O)[C@@]1(C)CO1 [compound 26, (3S,18aS)-N-((S)-4-Methyl-1-((R)-2-methyloxiran-2-yl)-1-oxopentan-2-yl)-1,11,14-trioxohexadecahydro-6H-pyrrolo[2,1-f][1]oxa[4,7,10]triazacyclohexadecine-3-carboxamide] | > 10 |  | LMP2 inhibition in RPMI-8226/ABCB1 and parental RPMI-8226 cells (LMP2 [9]): no LMP2 inhibition in either cell line |
